Assay results published in ChEMBL document CHEMBL1926569, “Novel (E)-1-(4-methyl-2-(alkylamino)thiazol-5-yl)-3-arylprop-2-en-1-ones as potent antimicrobial agents” (2011).
In brackets after ≈: the same amount, converted by molar mass.

Assays:
[1] = test system: Penicillium ochrochloron; experiment: Antifungal activity against Penicillium ochrochloron ATCC 9112 after 72 hrs by serial dilution technique; assay type: functional; settings: ATCC 9112, 72 h
Procedure, shortened: (§1)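 Modified microdilution in 96-well plates. Fungi were kept on malt agar at 4 °C. Spores were washed off in sterile 0.85% saline with 0.1% Tween 80. Compounds were dissolved at 1 mg/ml in 5% DMSO with 0.1% Tween 80 and added to malt broth with inoculum. Plates were shaken at 160 rpm for 72 h at 28 °C. Duplicate, repeated three times.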

[2] = test system: Salmonella typhimurium; experiment: Antibacterial activity against Salmonella Typhimurium ATCC 13311 after 24 hrs by microdilution method; assay type: functional, Salmonella enterica subsp. enterica serovar Typhimurium; settings: Salmonella enterica, ATCC 13311, 24 h
Procedure, shortened: (§2)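 Broth microdilution in 96-well plates. Bacterial suspensions were adjusted in sterile saline to 1.0 × 10⁵ CFU/ml, prepared daily and kept at 4 °C. Compound was added to LB broth with 1.0 × 10⁴ CFU per well and shaken at 160 rpm for 24 h at […] (so in the source). MIC is the lowest concentration with no visible growth under a binocular microscope. OD655 was also read. Duplicate, repeated three times.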

[3] = test system: Aspergillus fumigatus; experiment: Ratio of ketoconazole to compound for Aspergillus fumigatus isolated from human; assay type: functional
[4] = test system: Aspergillus niger; experiment: Ratio of bifonazole to compound for Aspergillus niger ATCC 6275; assay type: functional
[5] = test system: Bacillus cereus; experiment: Antibacterial activity against clinical isolate of Bacillus cereus after 24 hrs by microdilution method; assay type: functional; procedure, shortened: as §2
[6] = test system: Pseudomonas aeruginosa; experiment: Antibacterial activity against Pseudomonas aeruginosa ATCC 27853 incubated for 24 hrs followed by serial sub-cultivation for 24 hrs by microdilution; assay type: functional; settings: ATCC 27853, 24 h
Procedure, shortened: (§3)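 MBC: after the 24 h LB broth microdilution (1.0 × 10⁴ CFU per well, 160 rpm), wells were serially sub-cultured into fresh broth plates and incubated a further 24 h. MBC is the lowest concentration with no visible growth, taken as 99.5% killing of the original inoculum. Duplicate, repeated three times.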

[7] = test system: Aspergillus fumigatus; experiment: Antifungal activity against Aspergillus fumigatus isolated from human incubated for 72 hrs followed by serial sub-cultivation for 72 hrs by serial dilution technique; assay type: functional
Procedure, shortened: (§4)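 MFC: material from 72 h malt broth microdilution wells was serially sub-cultured into fresh broth plates and incubated a further 72 h at 28 °C. Fungicidal concentration is taken from growth after sub-culture. Duplicate, repeated three times.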

[8] = test system: Talaromyces funiculosus; experiment: Antifungal activity against Penicillium funiculosum ATCC 36839 incubated for 72 hrs followed by serial sub-cultivation for 72 hrs by serial dilution technique; assay type: functional; settings: ATCC 36839, 72 h; procedure, shortened: as §4
[9] = test system: Candida albicans; experiment: Antifungal activity against Candida albicans isolated from human after 72 hrs by serial dilution technique; assay type: functional; procedure, shortened: as §1
[10] = test system: Aspergillus niger; experiment: Antifungal activity against Aspergillus niger ATCC 6275 incubated for 72 hrs followed by serial sub-cultivation for 72 hrs by serial dilution technique; assay type: functional; settings: ATCC 6275, 72 h; procedure, shortened: as §4
[11] = test system: Aspergillus ochraceus; experiment: Ratio of ketoconazole to compound for Aspergillus ochraceus ATCC 12066; assay type: functional
[12] = test system: Aspergillus ochraceus; experiment: Ratio of bifonazole to compound for Aspergillus ochraceus ATCC 12066; assay type: functional
[13] = test system: Aspergillus ochraceus; experiment: Antifungal activity against Aspergillus ochraceus ATCC 12066 incubated for 72 hrs followed by serial sub-cultivation for 72 hrs by serial dilution technique; assay type: functional; settings: ATCC 12066, 72 h; procedure, shortened: as §4
[14] = test system: Staphylococcus aureus; experiment: Antibacterial activity against Staphylococcus aureus ATCC 6538 incubated for 24 hrs followed by serial sub-cultivation for 24 hrs by microdilution method; assay type: functional; settings: ATCC 6538, 24 h; procedure, shortened: as §3
[15] = test system: Aspergillus flavus; experiment: Antifungal activity against Aspergillus flavus ATCC 9643 after 72 hrs by serial dilution technique; assay type: functional; settings: ATCC 9643, 72 h; procedure, shortened: as §1
[16] = test system: Staphylococcus aureus; experiment: Antibacterial activity against Staphylococcus aureus ATCC 6538 after 24 hrs by microdilution method; assay type: functional; settings: ATCC 6538, 24 h; procedure, shortened: as §2
[17] = test system: Candida albicans; experiment: Ratio of bifonazole to compound for Candida albicans isolated from human; assay type: functional
[18] = test system: Escherichia coli; experiment: Antibacterial activity against Escherichia coli ATCC 35210 incubated for 24 hrs followed by serial sub-cultivation for 24 hrs by microdilution; assay type: functional; settings: ATCC 35210, 24 h; procedure, shortened: as §3
[19] = test system: Micrococcus flavus; experiment: Antibacterial activity against Micrococcus flavus ATCC 10240 after 24 hrs by microdilution method; assay type: functional; settings: ATCC 10240, 24 h; procedure, shortened: as §2
[20] = test system: Listeria monocytogenes; experiment: Antibacterial activity against Listeria monocytogenes NCTC 7973 after 24 hrs by microdilution method; assay type: functional; settings: NCTC 7973, 24 h; procedure, shortened: as §2
[21] = test system: Penicillium ochrochloron; experiment: Ratio of ketoconazole to compound for Penicillium ochrochloron ATCC 9112; assay type: functional
[22] = test system: Trichoderma viride; experiment: Ratio of bifonazole to compound for Trichoderma viride IAM 5061; assay type: functional
[23] = test system: Candida albicans; experiment: Ratio of ketoconazole to compound for Candida albicans isolated from human; assay type: functional
[24] = test system: Aspergillus niger; experiment: Antifungal activity against Aspergillus niger ATCC 6275 after 72 hrs by serial dilution technique; assay type: functional; settings: ATCC 6275, 72 h; procedure, shortened: as §1
[25] = test system: Aspergillus flavus; experiment: Antifungal activity against Aspergillus flavus ATCC 9643 incubated for 72 hrs followed by serial sub-cultivation for 72 hrs by serial dilution technique; assay type: functional; settings: ATCC 9643, 72 h; procedure, shortened: as §4
[26] = test system: Micrococcus flavus; experiment: Antibacterial activity against Micrococcus flavus ATCC 10240 incubated for 24 hrs followed by serial sub-cultivation for 24 hrs by microdilution; assay type: functional; settings: ATCC 10240, 24 h; procedure, shortened: as §3
[27] = test system: Enterococcus faecalis; experiment: Antibacterial activity against Enterococcus faecalis isolated from human incubated for 24 hrs followed by serial sub-cultivation for 24 hrs by microdilution; assay type: functional; procedure, shortened: as §3
[28] = test system: Talaromyces funiculosus; experiment: Ratio of bifonazole to compound for Penicillium funiculosum ATCC 36839; assay type: functional
[29] = test system: Aspergillus ochraceus; experiment: Antifungal activity against Aspergillus ochraceus ATCC 12066 after 72 hrs by serial dilution technique; assay type: functional; settings: ATCC 12066, 72 h; procedure, shortened: as §1
[30] = test system: Penicillium ochrochloron; experiment: Ratio of bifonazole to compound for Penicillium ochrochloron ATCC 9112; assay type: functional
[31] = test system: Salmonella typhimurium; experiment: Antibacterial activity against Salmonella Typhimurium ATCC 13311 incubated for 24 hrs followed by serial sub-cultivation for 24 hrs by microdilution; assay type: functional, Salmonella enterica subsp. enterica serovar Typhimurium; settings: Salmonella enterica, ATCC 13311, 24 h; procedure, shortened: as §3
[32] = test system: Trichoderma viride; experiment: Antifungal activity against Trichoderma viride IAM 5061 after 72 hrs by serial dilution technique; assay type: functional; settings: IAM 5061, 72 h; procedure, shortened: as §1
[33] = test system: Penicillium ochrochloron; experiment: Antifungal activity against Penicillium ochrochloron ATCC 9112 incubated for 72 hrs followed by serial sub-cultivation for 72 hrs by serial dilution technique; assay type: functional; settings: ATCC 9112, 72 h; procedure, shortened: as §4
[34] = test system: Escherichia coli; experiment: Antibacterial activity against Escherichia coli ATCC 35210 after 24 hrs by microdilution method; assay type: functional; settings: ATCC 35210, 24 h; procedure, shortened: as §2
[35] = test system: Bacillus cereus; experiment: Antibacterial activity against clinical isolate of Bacillus cereus incubated for 24 hrs followed by serial sub-cultivation for 24 hrs by microdilution; assay type: functional; procedure, shortened: as §3
[36] = test system: Pseudomonas aeruginosa; experiment: Ratio of ampicillin MIC to compound MIC for Pseudomonas aeruginosa ATCC 27853; assay type: functional
[37] = test system: Listeria monocytogenes; experiment: Antibacterial activity against Listeria monocytogenes NCTC 7973 incubated for 24 hrs followed by serial sub-cultivation for 24 hrs by microdilution; assay type: functional; settings: NCTC 7973, 24 h; procedure, shortened: as §3
[38] = test system: Candida albicans; experiment: Antifungal activity against Candida albicans isolated from human incubated for 72 hrs followed by serial sub-cultivation for 72 hrs by serial dilution technique; assay type: functional; procedure, shortened: as §4
[39] = test system: Aspergillus ochraceus; experiment: Antifungal activity against Aspergillus ochraceus after 72 hrs by serial dilution technique
[40] = test system: Talaromyces funiculosus; experiment: Antifungal activity against Penicillium funiculosum ATCC 36839 after 72 hrs by serial dilution technique; assay type: functional; settings: ATCC 36839, 72 h; procedure, shortened: as §1
[41] = test system: Trichoderma viride; experiment: Antifungal activity against Trichoderma viride IAM 5061 incubated for 72 hrs followed by serial sub-cultivation for 72 hrs by serial dilution technique; assay type: functional; settings: IAM 5061, 72 h; procedure, shortened: as §4
[42] = test system: Pseudomonas aeruginosa; experiment: Antibacterial activity against Pseudomonas aeruginosa ATCC 27853 after 24 hrs by microdilution method; assay type: functional; settings: ATCC 27853, 24 h; procedure, shortened: as §2
[43] = test system: Enterococcus faecalis; experiment: Antibacterial activity against Enterococcus faecalis isolated from human after 24 hrs by microdilution method; assay type: functional; procedure, shortened: as §2

`CNc1nc(C)c(C(=O)/C=C/c2cccc(Br)c2)s1` gave an MIC [1] of 29.7 µM (≈ 10 µg/mL), an MIC [2] of 59.3 µM (≈ 20 µg/mL) and a Ratio [3] of 10. The Ratio [4] was 10, the MIC [5] was 99.3 µM (≈ 33.5 µg/mL) and the MBC [6] was 74.2 µM (≈ 25 µg/mL). It also gave an MFC [7] of 59.3 µM (≈ 20 µg/mL), an MFC [8] of 59.3 µM (≈ 20 µg/mL) and an MIC [9] of 44.5 µM (≈ 15 µg/mL). It also gave an MFC [10] of 59.3 µM (≈ 20 µg/mL), a Ratio [11] of 10 and a Ratio [12] of 10. For the same compound, the MFC [13] was 59.3 µM (≈ 20 µg/mL), the MBC [14] was 74.2 µM (≈ 25 µg/mL) and the MIC [15] was 29.7 µM (≈ 10 µg/mL). It also gave an MIC [16] of 59.3 µM (≈ 20 µg/mL), a Ratio [17] of 10 and an MBC [18] of 74.2 µM (≈ 25 µg/mL). For the same compound, the MIC [19] was 14.8 µM (≈ 4.99 µg/mL), the MIC [20] was 89 µM (≈ 30 µg/mL) and the Ratio [21] was 10. For the same compound, the Ratio [22] was 10, the Ratio [23] was 10 and the MIC [24] was 44.5 µM (≈ 15 µg/mL). It also gave an MFC [25] of 74.2 µM (≈ 25 µg/mL), an MBC [26] of 59.3 µM (≈ 20 µg/mL) and an MBC [27] of 74.2 µM (≈ 25 µg/mL). The Ratio [28] was 10, the MIC [29] was 29.7 µM (≈ 10 µg/mL) and the Ratio [30] was 10. It also gave an MBC [31] of 74.2 µM (≈ 25 µg/mL), an MIC [32] of 29.7 µM (≈ 10 µg/mL) and an MFC [33] of 59.3 µM (≈ 20 µg/mL). It also gave an MIC [34] of 74.2 µM (≈ 25 µg/mL), an MBC [35] of 74.2 µM (≈ 25 µg/mL) and a Ratio [36] of 10. It also gave an MBC [37] of 89 µM (≈ 30 µg/mL), an MFC [38] of 59.3 µM (≈ 20 µg/mL) and an MIC [39] of 29.7 µM (≈ 10 µg/mL). The MIC [40] was 29.7 µM (≈ 10 µg/mL), the MFC [41] was 59.3 µM (≈ 20 µg/mL) and the MIC [42] was 74.2 µM (≈ 25 µg/mL). The MIC [43] was 74.2 µM (≈ 25 µg/mL).
